The source of these data is ChEMBL document CHEMBL1126587, “Novel 6-alkoxypurine 2',3'-dideoxynucleosides as inhibitors of the cytopathic effect of the human immunodeficiency virus” (J Med Chem, 1993).

Substrate in data set [1]: CCOc1ncnc2c1ncn2C1CCC(CO)O1
The data set can be described thus: (§1) Michaelis-Menten constant for adenosine deaminase assay in calf intestine. The gist of the method:
(§2)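 Calf intestinal adenosine deaminase, dialyzed against deionized water to remove ammonium sulfate. Dealkoxylation/deamination followed spectrophotometrically at 25 °C, pH 6.8 (adenosine: Δε −5.85 mM⁻¹cm⁻¹ at 270 nm). Km from initial velocity analysis. Relative velocity compares 100 μM dideoxynucleoside against 100 μM adenosine.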

Substrate in data set [2]: COc1ncnc2c1ncn2C1CCC(CO)O1
Described as §1. Put shortly: as §2

Substrate in data set [3]: Nc1ncnc2c1ncn2[C@H]1CC[C@@H](CO)O1
Put plainly: Compound was tested for adenosine deaminase assay in calf intestine. Put shortly: as §2

B1: Adenosine deaminase (Bos taurus), P56658 (protein)
chain: MAQTPAFNKPKVELHVHLDGAIKPETILYYGRKRGIALPADTPEELQNIIGMDKPLSLPEFLAKFDYYMPAIAGCREAVKRIAYEFVEMKAKDGVVYVEVRYSPHLLANSKVEPIPWNQAEGDLTPDEVVSLVNQGLQEGERDFGVKVRSILCCMRHQPSWSSEVVELCKKYREQTVVAIDLAGDETIEGSSLFPGHVKAYAEAVKSGVHRTVHAGEVGSANVVKEAVDTLKTERLGHGYHTLEDATLYNRLRQENMHFEVCPWSSYLTGAWKPDTEHPVVRFKNDQVNYSLNTDDPLIFKSTLDTDYQMTKNEMGFTEEEFKRLNINAAKSSFLPEDEKKELLDLLYKAYGMPSPASAEQCL
For orientation: Km means the concentration of substrate that gives half-maximal velocity. Consider B1, for which the Km in data set [1] was determined as 650 µM; in data set [2], 150 µM; in data set [3] it was 45 µM.
